pIC50: −log10 of the molar value.
What was measured:
[1] = biological target: PI3-kinase p110-delta/p85-alpha (Homo sapiens, UniProt O00329); test: Inhibition human full length PI3Kdelta catalytic subunit/p85alpha assessed as formation of PIP3 after 30 mins by europium labeled GRP-based TR-FRET assay; type: protein-complex assay
Homo sapiens [2] = species: Homo sapiens; test: Selectivity ratio of IC50 for human full length PI3Kgamma to IC50 for human full length PI3Kdelta catalytic subunit/p85alpha
How it was run: (§1)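 Ratio calculated from the isoform-specific PI3K IC50 values, with enzyme assays run in quadruplicate.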

[3] = Clearance in human hepatocytes at 1 uM by LC/MS/MS analysis; type: ADME, cell-based, Hepatocyte
How it was run: (§2)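 Human hepatocytes, incubated with and without the aldehyde oxidase inhibitor raloxifene; predicted clearance calculated from turnover.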

Homo sapiens [4] = species: Homo sapiens; test: Selectivity ratio of IC50 for human recombinant PI3Kbeta to IC50 for human full length PI3Kdelta catalytic subunit/p85alpha; how it was run: as §1
Homo sapiens [5] = species: Homo sapiens; test: Selectivity ratio of IC50 for human full length PI3Kalpha catalytic subunit/p85alpha to IC50 for human full length PI3Kdelta catalytic subunit/p85alpha; how it was run: as §1
Hepatocyte = test: Clearance in human hepatocytes at 1 uM by LC/MS/MS in presence of aldehyde oxidase inhibitor raloxifene; type: ADME, cell-based; how it was run: as §2

Chain of PI3-kinase p110-delta/p85-alpha (P27986 whole entry): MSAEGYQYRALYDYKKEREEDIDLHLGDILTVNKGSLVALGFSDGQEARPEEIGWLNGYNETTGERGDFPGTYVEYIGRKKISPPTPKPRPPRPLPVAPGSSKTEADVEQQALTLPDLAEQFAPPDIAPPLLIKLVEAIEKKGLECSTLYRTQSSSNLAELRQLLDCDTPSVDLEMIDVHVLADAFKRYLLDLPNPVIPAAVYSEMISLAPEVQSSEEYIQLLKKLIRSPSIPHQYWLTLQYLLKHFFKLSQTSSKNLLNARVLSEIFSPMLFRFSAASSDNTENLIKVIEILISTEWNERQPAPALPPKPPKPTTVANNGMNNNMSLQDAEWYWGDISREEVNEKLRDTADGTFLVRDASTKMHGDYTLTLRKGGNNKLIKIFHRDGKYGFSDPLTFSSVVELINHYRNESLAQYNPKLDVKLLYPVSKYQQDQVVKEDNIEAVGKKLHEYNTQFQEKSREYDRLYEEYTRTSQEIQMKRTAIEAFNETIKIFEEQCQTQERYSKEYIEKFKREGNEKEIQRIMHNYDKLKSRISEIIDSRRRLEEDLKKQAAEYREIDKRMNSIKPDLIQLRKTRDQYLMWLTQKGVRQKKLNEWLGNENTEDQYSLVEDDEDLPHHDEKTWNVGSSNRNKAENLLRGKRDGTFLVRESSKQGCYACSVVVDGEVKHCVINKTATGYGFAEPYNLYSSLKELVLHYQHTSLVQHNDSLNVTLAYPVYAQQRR
Chain of PI3-kinase p110-delta/p85-alpha (O00329 whole entry): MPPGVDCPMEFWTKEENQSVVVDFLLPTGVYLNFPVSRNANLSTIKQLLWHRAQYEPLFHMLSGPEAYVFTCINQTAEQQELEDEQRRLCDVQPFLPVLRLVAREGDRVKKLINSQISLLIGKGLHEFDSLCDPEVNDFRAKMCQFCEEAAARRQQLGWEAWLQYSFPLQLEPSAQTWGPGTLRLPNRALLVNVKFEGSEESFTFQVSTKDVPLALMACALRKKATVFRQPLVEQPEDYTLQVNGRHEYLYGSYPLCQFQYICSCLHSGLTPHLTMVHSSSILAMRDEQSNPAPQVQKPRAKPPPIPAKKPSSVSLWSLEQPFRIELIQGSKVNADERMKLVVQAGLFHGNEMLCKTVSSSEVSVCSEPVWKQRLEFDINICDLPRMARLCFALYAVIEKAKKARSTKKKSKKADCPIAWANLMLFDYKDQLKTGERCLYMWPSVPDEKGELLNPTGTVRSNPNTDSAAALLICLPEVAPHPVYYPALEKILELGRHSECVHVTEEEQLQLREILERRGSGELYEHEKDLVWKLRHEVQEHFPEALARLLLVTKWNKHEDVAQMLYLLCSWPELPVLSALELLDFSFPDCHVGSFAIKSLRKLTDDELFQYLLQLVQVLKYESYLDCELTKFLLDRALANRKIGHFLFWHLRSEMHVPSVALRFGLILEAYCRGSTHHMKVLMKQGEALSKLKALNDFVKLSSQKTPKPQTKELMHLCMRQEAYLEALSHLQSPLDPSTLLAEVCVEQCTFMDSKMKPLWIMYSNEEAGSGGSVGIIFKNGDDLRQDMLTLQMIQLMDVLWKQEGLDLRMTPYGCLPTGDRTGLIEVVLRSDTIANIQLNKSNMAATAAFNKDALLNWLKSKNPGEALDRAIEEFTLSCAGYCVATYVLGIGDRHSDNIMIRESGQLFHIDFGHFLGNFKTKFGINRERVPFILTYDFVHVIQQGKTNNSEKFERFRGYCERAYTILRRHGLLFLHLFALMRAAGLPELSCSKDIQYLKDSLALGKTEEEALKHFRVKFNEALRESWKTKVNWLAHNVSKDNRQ

| Compound | pIC50 [1] | Ratio IC50 (Homo sapiens [2]) | CLhep predicted at 1 µM [3] [mL/min/kg] | Ratio IC50 (Homo sapiens [4]) | Ratio IC50 (Homo sapiens [5]) | CLH (Hepatocyte) [mL/min/kg] |
| --- | --- | --- | --- | --- | --- | --- |
| C[C@H](Nc1nc(Cl)nc(N)c1C#N)c1nc2cccc(Cl)c2c(=O)n1-c1ccccc1 | 8.37 | 37 | 9.83 | 180 | 720 | – |
| C#Cc1c(N)ncnc1N[C@@H](C)c1nc2cccc(Cl)c2c(=O)n1-c1ccccc1 | 10.00 | 1900 | 11 | 490 | 9700 | – |
| C[C@H](Nc1nc(N)nc(N)c1Cl)c1nc2cccc(Cl)c2c(=O)n1-c1ccccc1 | 9.05 | 200 | 10.8 | 370 | 2700 | – |
| COc1c(N)ncnc1N[C@@H](C)c1nc2cccc(Cl)c2c(=O)n1-c1ccccc1 | 7.41 | > 251 | – | > 251 | > 251 | – |
| C[C@H](Nc1ncnc(N)c1C#Cc1cccnc1)c1nc2cccc(Cl)c2c(=O)n1-c1ccccc1 | 9.30 | 100 | – | 240 | 620 | – |
| C[C@H](Nc1nc(N)nc(N)c1C#N)c1nc2cccc(Cl)c2c(=O)n1-c1cc(C#N)cc(C#N)c1 | 6.82 | > 68 | – | > 68 | > 68 | – |
| C[C@H](Nc1nc(N)nc(N)c1C#N)c1nc2ccc(F)cc2c(=O)n1-c1cc(F)cc(F)c1 | 8.32 | 160 | 4.83 | 520 | 600 | – |
| C[C@H](Nc1nc(N)nc(N)c1C#N)c1nc2ccc(F)c(Cl)c2c(=O)n1-c1cc(F)cc(F)c1 | 8.54 | 74 | 6.5 | 470 | 780 | – |
| C[C@H](Nc1nc(N)nc(N)c1C#N)c1nc2c(C#N)cccc2c(=O)n1-c1cc(F)cc(F)c1 | 8.23 | 800 | 8.33 | 1200 | 1700 | – |
| Cc1nc(N)nc(N[C@@H](C)c2nc3cccc(Cl)c3c(=O)n2-c2ccccc2)c1C#N | 9.89 | 40 | 17.5 | 100 | 1900 | – |
| C[C@H](Nc1ccncn1)c1nc2cccc(Cl)c2c(=O)n1-c1ccccc1 | 5.77 | > 6 | – | > 6 | > 6 | – |
| C[C@H](Nc1nc(N)nc(N)c1C#N)c1nc2c(F)cccc2c(=O)n1-c1cc(F)cc(F)c1 | 8.46 | 130 | 8.83 | 920 | 810 | – |
| C[C@H](Nc1ncnc(N)c1C#Cc1cn[nH]c1)c1nc2cccc(Cl)c2c(=O)n1-c1ccccc1 | 9.52 | 230 | – | 260 | 1500 | – |
| C[C@H](Nc1ncnc(N)c1C#Cc1cccnn1)c1nc2cccc(Cl)c2c(=O)n1-c1ccccc1 | 6.62 | > 42 | – | 30 | > 42 | – |
| C[C@H](Nc1ccnc(N)c1C#N)c1nc2cccc(Cl)c2c(=O)n1-c1ccccc1 | 7.52 | > 340 | – | > 340 | > 340 | – |
| C[C@H](Nc1nc(N)ncc1C#N)c1nc2cccc(Cl)c2c(=O)n1-c1ccccc1 | 8.60 | 15 | – | 170 | 530 | – |
| C[C@H](Nc1ncnc(N)c1C(F)(F)F)c1nc2cccc(Cl)c2c(=O)n1-c1ccccc1 | 8.74 | 560 | 9.83 | 340 | 1200 | 2 |
| C[C@H](Nc1ncnc(N)c1C#Cc1ccccc1)c1nc2cccc(Cl)c2c(=O)n1-c1ccccc1 | 9.52 | 320 | – | 120 | 1600 | – |
| C[C@H](Nc1ncnc(N)c1C(N)=O)c1nc2cccc(Cl)c2c(=O)n1-c1ccccc1 | 7.96 | 310 | 4.5 | 310 | 860 | 1.3 |
| C[C@H](Nc1cc(N)ncn1)c1nc2cccc(Cl)c2c(=O)n1-c1ccccc1 | 7.00 | > 100 | – | > 100 | > 100 | – |
| C[C@H](Nc1ncnc(N)c1C#Cc1cnccn1)c1nc2cccc(Cl)c2c(=O)n1-c1ccccc1 | 9.40 | 512 | – | 52 | 3200 | – |
| C[C@H](Nc1nc(N)nc(N)c1C#N)c1nc2ccccc2c(=O)n1-c1cc(F)cc(F)c1 | 7.82 | 75 | 2.83 | 290 | 530 | – |
| [2H]c1nc(N)c(C#N)c(N[C@@H](C)c2nc3cccc(Cl)c3c(=O)n2-c2ccccc2)n1 | 8.92 | – | 8.33 | – | – | 1.7 |
| Cc1c(N)ncnc1N[C@@H](C)c1nc2cccc(Cl)c2c(=O)n1-c1ccccc1 | 7.85 | 700 | 12.2 | 380 | 700 | 4.17 |
| C[C@H](Nc1ncncc1C#N)c1nc2cccc(Cl)c2c(=O)n1-c1ccccc1 | 8.10 | 370 | – | 460 | 1200 | – |

The remaining lines, values ahead:

| pIC50 [1] | Ratio IC50 (Homo sapiens [2]) | CLhep predicted at 1 µM [3] [mL/min/kg] | Ratio IC50 (Homo sapiens [4]) | Ratio IC50 (Homo sapiens [5]) | CLH (Hepatocyte) [mL/min/kg] | Compound |
| --- | --- | --- | --- | --- | --- | --- |
| 8.44 | 57 | – | 230 | 1100 | – | C[C@H](Nc1nc(N)nc(N)c1C#N)c1nc2cccc(Cl)c2c(=O)n1-c1cccc(C(F)(F)F)c1 |
| 9.33 | 110 | 13.5 | 520 | 2600 | – | C[C@H](Nc1nc(N)nc(N)c1C#N)c1nc2cccc(Cl)c2c(=O)n1-c1cc(F)cc(F)c1 |
| 8.70 | 2 | – | 4 | 64 | – | C[C@H](Nc1nc(N)nc(N)c1C#N)c1nc2cccc(Cl)c2c(=O)n1-c1ccc(F)cc1 |
| 8.72 | 90 | – | 340 | 1700 | – | C[C@H](Nc1nc(N)nc(N)c1C#N)c1nc2cccc(Cl)c2c(=O)n1-c1cccc(C#N)c1 |
| 9.05 | 70 | – | 330 | 1100 | – | COc1cccc(-n2c([C@H](C)Nc3nc(N)nc(N)c3C#N)nc3cccc(Cl)c3c2=O)c1 |
| 8.82 | 220 | – | 220 | 850 | – | C[C@H](Nc1nc(N)nc(N)c1C#N)c1nc2cccc(Cl)c2c(=O)n1-c1cc(Cl)cc(C(F)F)c1 |
| 9.82 | 90 | – | 550 | 3100 | – | C[C@H](Nc1nc(N)nc(N)c1C#N)c1nc2cccc(Cl)c2c(=O)n1-c1cccc(F)c1 |
| 10.00 | 60 | 3.5 | 80 | 2200 | 1.7 | C[C@H](Nc1nc(N)nc(N)c1C#N)c1nc2cccc(Cl)c2c(=O)n1-c1ccccc1 |
| 9.27 | 210 | – | 190 | 1800 | – | C[C@H](Nc1nc(N)nc(N)c1C#N)c1nc2cccc(Cl)c2c(=O)n1-c1cccc(C(F)F)c1 |
| 9.35 | 70 | – | 140 | 530 | – | C[C@H](Nc1nc(N)nc(N)c1C#N)c1nc2cccc(Cl)c2c(=O)n1-c1cccc(Cl)c1 |
| 8.80 | 120 | – | 230 | 1400 | – | C[C@H](Nc1nc(N)nc(N)c1C#N)c1nc2cccc(Cl)c2c(=O)n1-c1cccc(CC(F)F)c1 |
| 9.00 | 25 | 13.7 | 100 | 530 | – | C[C@H](Nc1nc(N)nc(Cl)c1C#N)c1nc2cccc(Cl)c2c(=O)n1-c1ccccc1 |

— ChEMBL document CHEMBL3804828, “2,4,6-Triaminopyrimidine as a Novel Hinge Binder in a Series of PI3Kδ Selective Inhibitors” (J Med Chem, 2016)
